# Key:
# [1] = biological target: T1, ATP-dependent translocase ABCB1 (Homo sapiens, UniProt P08183); assay: Reversal of P-gp-mediated drug resistance in human KBV cells assessed as potentiation of paclitaxel-induced cytotoxicity by measuring cell survival at 5 uM after 72 hrs by MTT assay (reference value: 98 +/- 19%); assay type: cell-based
# [2] = n-octanol/aqueous buffer solution partition coefficient, log P of the compound at pH 6.8 after 4 hrs by HPLC method; assay type: physicochemical
# How it was run: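 Shake-flask partition between n-octanol and pH 6.8 buffer at a 1:1 ratio, room temperature, shaken 4 h. Compound concentration in each phase measured by HPLC.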
# [3] = Cytotoxicity against human KBV cells assessed as cell survival at 5 uM after 72 hrs by MTT assay relative to control; assay type: cell-based; conditions: read-out: Survival
# How it was run: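 KBV cells (RPMI-1640 with 10% heat-inactivated FCS, 37 °C, 5% CO2, log-phase) were seeded in 96-well plates and exposed to compound alone at 5 µM for 72 h. MTT was added and incubated, then DMSO was added. OD was read at 570 nm and survival rate was calculated.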
# [4] = biological target: T1, ATP-dependent translocase ABCB1; assay: Reversal of P-gp-mediated drug resistance in human KBV cells assessed as potentiation of paclitaxel-induced cytotoxicity by measuring fold reduction in paclitaxel IC50 at 10 uM after 72 hrs by MTT assay relative to paclitaxel alone; assay type: cell-based
# How it was run: (§1)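 KBV cells cultured in RPMI-1640 with 10% heat-inactivated fetal calf serum at 37°C, 5% CO2, and used in log phase. Seeded in 96-well plates. Exposed to paclitaxel with or without modulator (5 or 10 µM) for 24, 48 or 72 h. MTT added, formazan dissolved in DMSO, OD read at 570 nm. Survival rate used to derive paclitaxel IC50. RF taken as the fold reduction of IC50 relative to paclitaxel alone.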
# [5] = biological target: T1, ATP-dependent translocase ABCB1; assay: Reversal of P-gp-mediated drug resistance in human KBV cells assessed as potentiation of paclitaxel-induced cytotoxicity by measuring fold reduction in paclitaxel IC50 at 5 uM after 72 hrs by MTT assay relative to paclitaxel alone; assay type: cell-based; how it was run: as §1
# T1 sequence (P08183 whole entry): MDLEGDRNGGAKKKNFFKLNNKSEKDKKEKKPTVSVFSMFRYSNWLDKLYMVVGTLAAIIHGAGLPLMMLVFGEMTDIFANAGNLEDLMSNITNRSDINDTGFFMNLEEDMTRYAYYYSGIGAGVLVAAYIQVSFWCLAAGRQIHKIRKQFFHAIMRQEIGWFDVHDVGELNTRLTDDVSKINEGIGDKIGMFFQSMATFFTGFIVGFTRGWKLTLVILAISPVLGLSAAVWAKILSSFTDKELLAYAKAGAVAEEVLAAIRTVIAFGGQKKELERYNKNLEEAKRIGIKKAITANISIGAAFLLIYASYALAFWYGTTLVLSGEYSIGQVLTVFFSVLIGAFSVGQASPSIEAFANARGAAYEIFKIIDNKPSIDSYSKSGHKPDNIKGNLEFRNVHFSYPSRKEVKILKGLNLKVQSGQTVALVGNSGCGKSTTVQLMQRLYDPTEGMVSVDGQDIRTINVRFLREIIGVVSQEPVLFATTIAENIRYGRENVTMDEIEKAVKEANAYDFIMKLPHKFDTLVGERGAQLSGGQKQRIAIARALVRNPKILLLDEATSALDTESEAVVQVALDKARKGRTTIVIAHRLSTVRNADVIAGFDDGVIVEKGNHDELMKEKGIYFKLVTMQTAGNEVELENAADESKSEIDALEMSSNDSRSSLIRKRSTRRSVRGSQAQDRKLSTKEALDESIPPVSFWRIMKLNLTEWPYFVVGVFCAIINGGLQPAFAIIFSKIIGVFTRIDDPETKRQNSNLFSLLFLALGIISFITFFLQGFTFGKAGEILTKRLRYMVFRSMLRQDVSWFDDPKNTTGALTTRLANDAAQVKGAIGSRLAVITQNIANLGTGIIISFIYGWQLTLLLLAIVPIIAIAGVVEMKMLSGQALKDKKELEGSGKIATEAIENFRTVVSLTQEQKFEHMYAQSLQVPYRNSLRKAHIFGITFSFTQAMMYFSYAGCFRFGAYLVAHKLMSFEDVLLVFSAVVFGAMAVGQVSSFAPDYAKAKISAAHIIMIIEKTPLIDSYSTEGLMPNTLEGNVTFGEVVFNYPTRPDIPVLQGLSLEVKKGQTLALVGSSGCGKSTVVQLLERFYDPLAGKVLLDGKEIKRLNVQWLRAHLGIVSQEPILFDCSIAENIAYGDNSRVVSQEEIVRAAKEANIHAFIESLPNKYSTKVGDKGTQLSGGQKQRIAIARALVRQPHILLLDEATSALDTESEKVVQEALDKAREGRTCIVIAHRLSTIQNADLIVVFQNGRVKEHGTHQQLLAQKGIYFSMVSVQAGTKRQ
Structure (SMILES),Survival [1],logD at 4 h [2],"viability at 72 h, 5 µM [3]",fold change (FC) [4],fold change (FC) [5]
CC(C)C[C@H](NC(=O)[C@]12CCC(C)(C)C[C@H]1C1=CC[C@@H]3[C@@]4(C)Cc5nccnc5[C@@](C)(CO)[C@@H]4CC[C@@]3(C)[C@]1(C)CC2)C(=O)O,76%,0.08,130%,,
COC(=O)CCC(=O)NOC(=O)[C@]12CCC(C)(C)C[C@H]1C1=CC[C@@H]3[C@@]4(C)Cc5nccnc5[C@@](C)(CO)[C@@H]4CC[C@@]3(C)[C@]1(C)CC2,32%,-1.24,86%,,
COc1ccc(CCN(C)CCCC(C#N)(c2ccc(OC)c(OC)c2)C(C)C)cc1OC (stereo not drawn),23%,,,,
CC1(C)CC[C@]2(C(=O)On3nnc4ccc(Cl)cc43)CC[C@]3(C)C(=CC[C@@H]4[C@@]5(C)CC[C@H](O)[C@@](C)(CO)[C@@H]5CC[C@]43C)[C@@H]2C1,111%,-0.75,97%,,
CSCC[C@H](NC(=O)[C@]12CCC(C)(C)C[C@H]1C1=CC[C@@H]3[C@@]4(C)Cc5nccnc5[C@@](C)(CO)[C@@H]4CC[C@@]3(C)[C@]1(C)CC2)C(=O)O,94%,-0.2,94%,,
CC1(C)CC[C@]2(C(=O)On3nnc4cccnc43)CC[C@]3(C)C(=CC[C@@H]4[C@@]5(C)CC[C@H](O)[C@@](C)(CO)[C@@H]5CC[C@]43C)[C@@H]2C1,115%,-0.23,94%,,
CC1(C)CC[C@]2(C(=O)OCCOC(=O)[C@]34CCC(C)(C)C[C@H]3C3=CC[C@@H]5[C@@]6(C)CC[C@H](O)[C@@](C)(CO)[C@@H]6CC[C@@]5(C)[C@]3(C)CC4)CC[C@]3(C)C(=CC[C@@H]4[C@@]5(C)CC[C@H](O)[C@@](C)(CO)[C@@H]5CC[C@]43C)[C@@H]2C1,37%,,136%,,
CC1(C)CC[C@]2(C(=O)OCCCCOC(=O)[C@]34CCC(C)(C)C[C@H]3C3=CC[C@@H]5[C@@]6(C)CC[C@H](O)[C@@](C)(CO)[C@@H]6CC[C@@]5(C)[C@]3(C)CC4)CC[C@]3(C)C(=CC[C@@H]4[C@@]5(C)CC[C@H](O)[C@@](C)(CO)[C@@H]5CC[C@]43C)[C@@H]2C1,44%,,92%,,
CC1(C)CC[C@]2(C(=O)O)CC[C@]3(C)C(=CC[C@@H]4[C@@]5(C)CC[C@H](O)[C@@](C)(CO)[C@@H]5CC[C@]43C)[C@@H]2C1 [HEDERAGENIN],100%,,,,
CC1(C)CC[C@]2(C(=O)N[C@@H](CC(=O)O)C(=O)O)CC[C@]3(C)C(=CC[C@@H]4[C@@]5(C)Cc6nccnc6[C@@](C)(CO)[C@@H]5CC[C@]43C)[C@@H]2C1,81%,-0.39,90%,,
CC1(C)CC[C@]2(C(=O)N[C@@H](CCC(=O)O)C(=O)O)CC[C@]3(C)C(=CC[C@@H]4[C@@]5(C)Cc6nccnc6[C@@](C)(CO)[C@@H]5CC[C@]43C)[C@@H]2C1,80%,-0.66,91%,,
CC1(C)CC[C@]2(C(=O)O)CC[C@]3(C)C(C(=O)C[C@@H]4[C@@]5(C)CCC(=O)[C@@](C)(CO)[C@@H]5CC[C@]43C)[C@@H]2C1 (stereo partly drawn),104%,,102%,,
CC1(C)CC[C@]2(C(=O)NCC(=O)O)CC[C@]3(C)C(=CC[C@@H]4[C@@]5(C)Cc6nccnc6[C@@](C)(CO)[C@@H]5CC[C@]43C)[C@@H]2C1,101%,-0.43,96%,,
CC1(C)CC[C@]2(C(=O)OCCCCCOC(=O)[C@]34CCC(C)(C)C[C@H]3C3=CC[C@@H]5[C@@]6(C)CC[C@H](O)[C@@](C)(CO)[C@@H]6CC[C@@]5(C)[C@]3(C)CC4)CC[C@]3(C)C(=CC[C@@H]4[C@@]5(C)CC[C@H](O)[C@@](C)(CO)[C@@H]5CC[C@]43C)[C@@H]2C1,42%,,123%,,
CC1(C)CC[C@]2(C(=O)On3nnc4ccc(Cl)cc43)CC[C@]3(C)C(C(=O)C[C@@H]4[C@@]5(C)CCC(=O)[C@@](C)(CO)[C@@H]5CC[C@]43C)[C@@H]2C1 (stereo partly drawn),112%,0.1,98%,,
CC1(C)CC[C@]2(C(=O)ONC(=O)CCC(=O)O)CC[C@]3(C)C(=CC[C@@H]4[C@@]5(C)Cc6nccnc6[C@@](C)(CO)[C@@H]5CC[C@]43C)[C@@H]2C1,112%,-0.78,89%,,

Structure (SMILES),Survival [1],logD at 4 h [2],"viability at 72 h, 5 µM [3]",fold change (FC) [4],fold change (FC) [5]
CC1(C)CC[C@]2(C(=O)N[C@@H](CO)C(=O)O)CC[C@]3(C)C(=CC[C@@H]4[C@@]5(C)Cc6nccnc6[C@@](C)(CO)[C@@H]5CC[C@]43C)[C@@H]2C1,76%,-0.11,102%,,
CC1(C)CC[C@]2(C(=O)n3ccnc3)CC[C@]3(C)C(=CC[C@@H]4[C@@]5(C)CC[C@H](O)[C@@](C)(CO)[C@@H]5CC[C@]43C)[C@@H]2C1,,-0.4,,,
CC1(C)CC[C@]2(C(=O)N3CCC[C@H]3C(=O)O)CC[C@]3(C)C(=CC[C@@H]4[C@@]5(C)Cc6nccnc6[C@@](C)(CO)[C@@H]5CC[C@]43C)[C@@H]2C1,91%,0.38,121%,,
CC(C)[C@H](NC(=O)[C@]12CCC(C)(C)C[C@H]1C1=CC[C@@H]3[C@@]4(C)Cc5nccnc5[C@@](C)(CO)[C@@H]4CC[C@@]3(C)[C@]1(C)CC2)C(=O)O,114%,-0.78,83%,,
Cl.Cl.Cl.O[C@@H](COc1cccc2ncccc12)CN1CCN([C@@H]2c3ccccc3[C@@H]3[C@H](c4ccccc42)C3(F)F)CC1 [ZOSUQUIDAR TRIHYDROCHLORIDE],,,,114.11,32.5
CC1(C)CC[C@]2(C(=O)O)CC[C@]3(C)C(=CC[C@@H]4[C@@]5(C)Cc6nccnc6[C@@](C)(COC(=O)CCC(=O)O)[C@@H]5CC[C@]43C)[C@@H]2C1,102%,-0.28,96%,,
CC1(C)CC[C@]2(C(=O)O)CC[C@]3(C)C(=CC[C@@H]4[C@@]5(C)Cc6nccnc6[C@@](C)(CO)[C@@H]5CC[C@]43C)[C@@H]2C1,61%,0.24,89%,,
CC1(C)CC[C@]2(C(=O)OCCN)CC[C@]3(C)C(=CC[C@@H]4[C@@]5(C)Cc6nccnc6[C@@](C)(CO)[C@@H]5CC[C@]43C)[C@@H]2C1,24%,0.36,116%,,
COc1cc2c(cc1OC)CN(CCc1ccc(NC(=O)c3cc(OC)c(OC)cc3NC(=O)c3cnc4ccccc4c3)cc1)CC2,,,,89.41,75.95
CC1(C)CC[C@]2(C(=O)On3nnc4ccccc43)CC[C@]3(C)C(C(=O)C[C@@H]4[C@@]5(C)CCC(=O)[C@@](C)(CO)[C@@H]5CC[C@]43C)[C@@H]2C1 (stereo partly drawn),127%,0.14,110%,,
CC1(C)CC[C@]2(C(=O)N[C@@H](Cc3ccccc3)C(=O)O)CC[C@]3(C)C(=CC[C@@H]4[C@@]5(C)Cc6nccnc6[C@@](C)(CO)[C@@H]5CC[C@]43C)[C@@H]2C1,129%,-0.32,94%,,
CC1(C)CC[C@]2(C(=O)N[C@@H](Cc3ccc(O)cc3)C(=O)O)CC[C@]3(C)C(=CC[C@@H]4[C@@]5(C)Cc6nccnc6[C@@](C)(CO)[C@@H]5CC[C@]43C)[C@@H]2C1,68%,-0.03,76%,,
CC1(C)CC[C@]2(C(=O)O)CC[C@]3(C)C(=CC[C@@H]4[C@@]5(C)Cc6nccnc6[C@@](C)(COC(=O)c6ccccc6C(=O)O)[C@@H]5CC[C@]43C)[C@@H]2C1,85%,-0.66,116%,,
CC1(C)CC[C@]2(C(=O)OCCCOC(=O)[C@]34CCC(C)(C)C[C@H]3C3=CC[C@@H]5[C@@]6(C)CC[C@H](O)[C@@](C)(CO)[C@@H]6CC[C@@]5(C)[C@]3(C)CC4)CC[C@]3(C)C(=CC[C@@H]4[C@@]5(C)CC[C@H](O)[C@@](C)(CO)[C@@H]5CC[C@]43C)[C@@H]2C1,45%,,107%,,
CC1(C)CC[C@]2(C(=O)O)CC[C@]3(C)C(=CC[C@@H]4[C@@]5(C)Cc6nccnc6[C@@](C)(COC(=O)C6CCCCC6C(=O)O)[C@@H]5CC[C@]43C)[C@@H]2C1 (stereo partly drawn),100%,-0.33,95%,,
C[C@H](NC(=O)[C@]12CCC(C)(C)C[C@H]1C1=CC[C@@H]3[C@@]4(C)Cc5nccnc5[C@@](C)(CO)[C@@H]4CC[C@@]3(C)[C@]1(C)CC2)C(=O)O,264%,-1.07,98%,,
